system: T1, OR4CB P8T; conditions: stereoisomer not certain
T1 sequence (whole entry): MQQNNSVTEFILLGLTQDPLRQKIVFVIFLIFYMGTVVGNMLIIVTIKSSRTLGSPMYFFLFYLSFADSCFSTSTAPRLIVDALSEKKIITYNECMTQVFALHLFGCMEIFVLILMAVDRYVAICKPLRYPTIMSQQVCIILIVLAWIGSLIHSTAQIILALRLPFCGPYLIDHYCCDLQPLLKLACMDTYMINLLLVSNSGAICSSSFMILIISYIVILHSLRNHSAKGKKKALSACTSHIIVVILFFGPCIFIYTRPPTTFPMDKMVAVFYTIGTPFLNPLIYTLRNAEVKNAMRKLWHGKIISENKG
Procedure, shortened: (§1)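 Each entry records the cell line, G-protein, co-transfected protein and tags used. Methods varied with the source, often transient luciferase assays in mammalian cell lines. A receptor–molecule pair is called responsive (active) if the original authors judged its signal statistically different from baseline and non-responsive (inactive) otherwise.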

Odorant receptor agonist call, inactive:
CCCC(S)CCOC(C)=O (configuration not stated)
CC1=NC(C)C(C)S1 (configuration not stated)
CC1=C(O)C(=O)OC1C (configuration not stated)
CCCCCCC=CCCC=O
CC1=C(O)C(=O)C(C)O1 (configuration not stated)
Cc1cnc(C)c(C)n1
CCC1OC(C)=C(O)C1=O (configuration not stated)
CCC1OC(=O)C(O)=C1C (configuration not stated)

system: OR4CC; conditions: stereoisomer not certain
Procedure, shortened: as §1

Chain of OR4CC (as listed by the source): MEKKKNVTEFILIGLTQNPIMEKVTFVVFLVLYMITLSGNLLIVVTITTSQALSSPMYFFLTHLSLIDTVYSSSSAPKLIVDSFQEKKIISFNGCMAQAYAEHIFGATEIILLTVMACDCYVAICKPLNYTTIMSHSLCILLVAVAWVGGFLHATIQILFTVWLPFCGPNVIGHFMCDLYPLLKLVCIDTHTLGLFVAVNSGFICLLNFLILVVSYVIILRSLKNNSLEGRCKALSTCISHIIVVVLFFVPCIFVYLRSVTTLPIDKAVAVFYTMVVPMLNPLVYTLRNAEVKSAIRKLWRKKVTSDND

Odorant receptor agonist call, inactive:
CCCC(S)CCOC(C)=O (configuration not stated)
CC1=NC(C)C(C)S1 (configuration not stated)
CC1=C(O)C(=O)OC1C (configuration not stated)
CCCCCCC=CCCC=O
CC1=C(O)C(=O)C(C)O1 (configuration not stated)
Cc1cnc(C)c(C)n1
CCC1OC(C)=C(O)C1=O (configuration not stated)
CCC1OC(=O)C(O)=C1C (configuration not stated)

system: OR4CD V133I; conditions: stereoisomer not certain
Procedure, shortened: as §1

Chain of OR4CD V133I (as listed by the source, stated change not applied): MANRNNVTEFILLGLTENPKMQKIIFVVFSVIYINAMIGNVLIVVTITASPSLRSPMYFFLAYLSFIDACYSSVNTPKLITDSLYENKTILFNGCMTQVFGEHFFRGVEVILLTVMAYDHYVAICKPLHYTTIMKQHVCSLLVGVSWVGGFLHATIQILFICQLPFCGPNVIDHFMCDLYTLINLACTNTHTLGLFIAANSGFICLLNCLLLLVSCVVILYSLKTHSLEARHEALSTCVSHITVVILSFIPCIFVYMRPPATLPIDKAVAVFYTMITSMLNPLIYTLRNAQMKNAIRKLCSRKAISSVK

Odorant receptor agonist call, inactive:
CCCC(S)CCOC(C)=O (configuration not stated)
CC1=NC(C)C(C)S1 (configuration not stated)
CC1=C(O)C(=O)OC1C (configuration not stated)
CCCCCCC=CCCC=O
CC1=C(O)C(=O)C(C)O1 (configuration not stated)
Cc1cnc(C)c(C)n1
CCC1OC(C)=C(O)C1=O (configuration not stated)
CCC1OC(=O)C(O)=C1C (configuration not stated)

system: OR4CF; conditions: stereoisomer not certain
Procedure, shortened: as §1

Chain of OR4CF (as listed by the source): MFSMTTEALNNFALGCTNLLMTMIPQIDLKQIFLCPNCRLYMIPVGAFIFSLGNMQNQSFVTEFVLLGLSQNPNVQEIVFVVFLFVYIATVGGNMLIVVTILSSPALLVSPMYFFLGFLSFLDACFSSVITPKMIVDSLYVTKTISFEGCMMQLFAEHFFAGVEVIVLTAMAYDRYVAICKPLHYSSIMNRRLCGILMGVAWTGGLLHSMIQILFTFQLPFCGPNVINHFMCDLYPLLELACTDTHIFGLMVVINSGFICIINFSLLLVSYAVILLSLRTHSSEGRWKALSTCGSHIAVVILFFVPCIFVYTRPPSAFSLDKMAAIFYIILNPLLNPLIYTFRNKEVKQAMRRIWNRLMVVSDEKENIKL

Odorant receptor agonist call, inactive:
CCCC(S)CCOC(C)=O (configuration not stated)
CC1=NC(C)C(C)S1 (configuration not stated)
CC1=C(O)C(=O)OC1C (configuration not stated)
CC1=C(O)C(=O)C(C)O1 (configuration not stated)
Cc1cnc(C)c(C)n1
CCC1OC(C)=C(O)C1=O (configuration not stated)
CCC1OC(=O)C(O)=C1C (configuration not stated)

system: T2, OR4CG T76A; conditions: stereoisomer not certain
T2 sequence (whole entry): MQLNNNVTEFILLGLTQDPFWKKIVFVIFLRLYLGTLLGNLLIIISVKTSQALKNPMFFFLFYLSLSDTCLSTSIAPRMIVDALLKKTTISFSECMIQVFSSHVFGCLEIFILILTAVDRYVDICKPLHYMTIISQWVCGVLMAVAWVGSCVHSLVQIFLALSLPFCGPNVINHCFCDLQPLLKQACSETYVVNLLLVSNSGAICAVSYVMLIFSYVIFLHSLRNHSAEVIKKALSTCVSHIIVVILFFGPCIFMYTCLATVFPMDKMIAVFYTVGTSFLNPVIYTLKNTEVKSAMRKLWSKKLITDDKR
Procedure, shortened: as §1

Odorant receptor agonist call, inactive:
CCCC(S)CCOC(C)=O (configuration not stated)
CC1=NC(C)C(C)S1 (configuration not stated)
CC1=C(O)C(=O)OC1C (configuration not stated)
CCCCCCC=CCCC=O
CC1=C(O)C(=O)C(C)O1 (configuration not stated)
Cc1cnc(C)c(C)n1
CCC1OC(C)=C(O)C1=O (configuration not stated)
CCC1OC(=O)C(O)=C1C (configuration not stated)

molecular target: OR4D1 (Homo sapiens) (UniProt Q15615); conditions: stereoisomer not certain
Procedure, shortened: as §1

Chain of OR4D1 (Homo sapiens) (Q15615 whole entry): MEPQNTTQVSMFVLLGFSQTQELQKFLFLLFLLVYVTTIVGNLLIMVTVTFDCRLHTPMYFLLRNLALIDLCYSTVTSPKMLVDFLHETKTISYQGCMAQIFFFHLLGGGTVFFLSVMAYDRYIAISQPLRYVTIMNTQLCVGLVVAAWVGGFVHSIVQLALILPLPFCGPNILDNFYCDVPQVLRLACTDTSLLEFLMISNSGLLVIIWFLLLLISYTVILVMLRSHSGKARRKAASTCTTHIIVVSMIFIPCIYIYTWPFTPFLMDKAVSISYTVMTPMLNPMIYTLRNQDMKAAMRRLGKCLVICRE

Odorant receptor agonist call, inactive:
CCCCCC(=O)C(C)C(C)=O (configuration not stated)
CC(CO)CS (configuration not stated)
CCCC(S)CCOC(C)=O (configuration not stated)
CC1=NC(C)C(C)S1 (configuration not stated)
CC1=C(O)C(=O)OC1C (configuration not stated)
CCCCC(S)C(C)CO (configuration not stated)
CC1CCCCCCCCCCCCC(=O)C1 (configuration not stated)
CC(=O)c1c(C)c([N+](=O)[O-])c(C(C)(C)C)c([N+](=O)[O-])c1C
CCCCCCC=CCCC=O
CC1=C(O)C(=O)C(C)O1 (configuration not stated)
Cc1cnc(C)c(C)n1
CCC1OC(C)=C(O)C1=O (configuration not stated)
CCC(S)C(C)CO (configuration not stated)
CCC1OC(=O)C(O)=C1C (configuration not stated)
CCCCCC(S)C(C)CO (configuration not stated)

molecular target: OR4D10 (Homo sapiens) (UniProt Q8NGI6); conditions: stereoisomer not certain
Procedure, shortened: as §1

Chain of OR4D10 (Homo sapiens) (Q8NGI6 whole entry): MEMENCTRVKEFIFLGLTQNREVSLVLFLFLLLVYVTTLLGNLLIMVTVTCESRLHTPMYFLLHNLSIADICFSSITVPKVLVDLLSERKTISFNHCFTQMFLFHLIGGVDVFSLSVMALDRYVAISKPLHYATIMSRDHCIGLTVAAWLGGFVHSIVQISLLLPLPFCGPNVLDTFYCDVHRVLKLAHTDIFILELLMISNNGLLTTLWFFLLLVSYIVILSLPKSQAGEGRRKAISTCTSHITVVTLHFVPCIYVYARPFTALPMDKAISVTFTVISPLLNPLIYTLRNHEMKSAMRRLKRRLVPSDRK

Odorant receptor agonist call, inactive:
CCCCCC(=O)C(C)C(C)=O (configuration not stated)
CC(CO)CS (configuration not stated)
CCCC(S)CCOC(C)=O (configuration not stated)
CC1=NC(C)C(C)S1 (configuration not stated)
CC1=C(O)C(=O)OC1C (configuration not stated)
CCCCC(S)C(C)CO (configuration not stated)
CC1CCCCCCCCCCCCC(=O)C1 (configuration not stated)
CC(=O)c1c(C)c([N+](=O)[O-])c(C(C)(C)C)c([N+](=O)[O-])c1C
CCCCCCC=CCCC=O
CC1=C(O)C(=O)C(C)O1 (configuration not stated)
Cc1cnc(C)c(C)n1
CCC1OC(C)=C(O)C1=O (configuration not stated)
CCC(S)C(C)CO (configuration not stated)
CCC1OC(=O)C(O)=C1C (configuration not stated)
CCCCCC(S)C(C)CO (configuration not stated)

molecular target: OR4D11 (Homo sapiens) (UniProt Q8NGI4); conditions: stereoisomer not certain
Procedure, shortened: as §1

Chain of OR4D11 (Homo sapiens) (Q8NGI4 whole entry): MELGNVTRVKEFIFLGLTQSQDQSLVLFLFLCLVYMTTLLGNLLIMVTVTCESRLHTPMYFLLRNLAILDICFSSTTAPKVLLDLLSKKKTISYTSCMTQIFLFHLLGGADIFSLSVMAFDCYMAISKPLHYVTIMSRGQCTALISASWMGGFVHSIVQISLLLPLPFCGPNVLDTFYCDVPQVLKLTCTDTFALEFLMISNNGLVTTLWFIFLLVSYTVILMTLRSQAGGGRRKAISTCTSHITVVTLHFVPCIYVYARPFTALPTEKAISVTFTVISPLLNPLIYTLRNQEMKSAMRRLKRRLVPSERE

Odorant receptor agonist call, inactive:
CCCCCC(=O)C(C)C(C)=O (configuration not stated)
CC(CO)CS (configuration not stated)
CCCC(S)CCOC(C)=O (configuration not stated)
CC1=NC(C)C(C)S1 (configuration not stated)
CC1=C(O)C(=O)OC1C (configuration not stated)
CCCCC(S)C(C)CO (configuration not stated)
CC1CCCCCCCCCCCCC(=O)C1 (configuration not stated)
CC(=O)c1c(C)c([N+](=O)[O-])c(C(C)(C)C)c([N+](=O)[O-])c1C
CCCCCCC=CCCC=O
CC1=C(O)C(=O)C(C)O1 (configuration not stated)
Cc1cnc(C)c(C)n1
CCC1OC(C)=C(O)C1=O (configuration not stated)
CCC(S)C(C)CO (configuration not stated)
CCC1OC(=O)C(O)=C1C (configuration not stated)
CCCCCC(S)C(C)CO (configuration not stated)

system: OR4D1; conditions: stereoisomer not certain
Procedure, shortened: as §1

Chain of OR4D1 (as listed by the source): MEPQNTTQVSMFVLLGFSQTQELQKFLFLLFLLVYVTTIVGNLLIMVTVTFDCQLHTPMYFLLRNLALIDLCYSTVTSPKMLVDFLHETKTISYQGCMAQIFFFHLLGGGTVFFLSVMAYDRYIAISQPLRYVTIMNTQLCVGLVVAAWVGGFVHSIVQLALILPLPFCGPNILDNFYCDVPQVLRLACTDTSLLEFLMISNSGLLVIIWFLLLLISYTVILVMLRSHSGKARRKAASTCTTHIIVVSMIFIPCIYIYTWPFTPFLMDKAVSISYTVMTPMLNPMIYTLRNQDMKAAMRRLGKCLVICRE

Odorant receptor agonist call, inactive:
CCCC(S)CCOC(C)=O (configuration not stated)
CC1=NC(C)C(C)S1 (configuration not stated)
CC1=C(O)C(=O)OC1C (configuration not stated)
CCCCCCC=CCCC=O
CC1=C(O)C(=O)C(C)O1 (configuration not stated)
Cc1cnc(C)c(C)n1
CCC1OC(C)=C(O)C1=O (configuration not stated)
CCC1OC(=O)C(O)=C1C (configuration not stated)

molecular target: OR4D2 (Homo sapiens) (UniProt P58180); conditions: stereoisomer not certain
Procedure, shortened: as §1

Chain of OR4D2 (Homo sapiens) (P58180 whole entry): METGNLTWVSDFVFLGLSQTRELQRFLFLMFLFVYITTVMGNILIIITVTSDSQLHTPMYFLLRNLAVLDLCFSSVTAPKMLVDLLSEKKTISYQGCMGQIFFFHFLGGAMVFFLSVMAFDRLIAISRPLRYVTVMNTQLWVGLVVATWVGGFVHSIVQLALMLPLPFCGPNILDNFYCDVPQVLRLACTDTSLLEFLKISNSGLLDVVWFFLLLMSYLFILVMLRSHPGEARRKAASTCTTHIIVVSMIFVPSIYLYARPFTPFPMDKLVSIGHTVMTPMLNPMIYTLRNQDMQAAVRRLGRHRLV

Odorant receptor agonist call, inactive:
CCCCCC(=O)C(C)C(C)=O (configuration not stated)
CC(CO)CS (configuration not stated)
CCCC(S)CCOC(C)=O (configuration not stated)
CC1=NC(C)C(C)S1 (configuration not stated)
CC1=C(O)C(=O)OC1C (configuration not stated)
CCCCC(S)C(C)CO (configuration not stated)
CC1CCCCCCCCCCCCC(=O)C1 (configuration not stated)
CC(=O)c1c(C)c([N+](=O)[O-])c(C(C)(C)C)c([N+](=O)[O-])c1C
CCCCCCC=CCCC=O
CC1=C(O)C(=O)C(C)O1 (configuration not stated)
Cc1cnc(C)c(C)n1
CCC1OC(C)=C(O)C1=O (configuration not stated)
CCC(S)C(C)CO (configuration not stated)
CCC1OC(=O)C(O)=C1C (configuration not stated)
CCCCCC(S)C(C)CO (configuration not stated)
